Assay results: publication PMC9303465 (Hematological Oncology, 2022)

Experiment: Population PK analysis of venetoclax in AML patients
Type: in vivo
In short: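 Plasma PK data were pooled from five studies: 771 R/R or treatment-naïve AML patients given ≥1 dose, with daily ramp-up to 400–1200 mg QD. Fitted by nonlinear mixed-effects modelling (FOCE-INT), using a prior CLL/SLL/NHL/healthy-volunteer model as informative priors. Race, azacitidine, decitabine and LDAC were tested stepwise (forward α=0.01, backward α=0.001) as multiplicative factors on CL/F, Vd/F and bioavailability. Validated by pcVPC (500 replicates); AUCss was taken from the planned dose.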

- Median exposure (AUCss) at 400 mg venetoclax (Asian patients): 1.85 µg·days/mL
- higher relative bioavailability in Asian than non‐Asian patients (Asian vs non-Asian AML patients): 67%
- Median exposure (AUCss) at 400 mg venetoclax (Non‐Asian patients): 1.11 µg·days/mL
- effect of co-administration on venetoclax CL/F (P‐gp inhibitors, mild CYP3A inhibitors, azacitidine, decitabine, or LDAC): no effect
- increase of venetoclax Vd/F with azacitidine (azacitidine co-administration): 24%
- decrease of venetoclax CL/F by moderate CYP3A inhibitors (co-administered moderate CYP3A inhibitors): 19%
- decrease of venetoclax CL/F by strong CYP3A inhibitors (co-administered strong CYP3A inhibitors): 83%
Compound: CC1(C)CCC(CN2CCN(c3ccc(C(=O)NS(=O)(=O)c4ccc(NCC5CCOCC5)c([N+](=O)[O-])c4)c(Oc4cnc5[nH]ccc5c4)c3)CC2)=C(c2ccc(Cl)cc2)C1 [Venetoclax]
- effect of covariates on venetoclax exposure (sex, mild to moderate hepatic impairment, mild to severe renal impairment, age, body weight): did not appear to have any effect
